Assay [1] has as its target T1, Adenosine receptor A1 (Bos taurus, UniProt P28190).
T1 sequence (P28190 whole entry): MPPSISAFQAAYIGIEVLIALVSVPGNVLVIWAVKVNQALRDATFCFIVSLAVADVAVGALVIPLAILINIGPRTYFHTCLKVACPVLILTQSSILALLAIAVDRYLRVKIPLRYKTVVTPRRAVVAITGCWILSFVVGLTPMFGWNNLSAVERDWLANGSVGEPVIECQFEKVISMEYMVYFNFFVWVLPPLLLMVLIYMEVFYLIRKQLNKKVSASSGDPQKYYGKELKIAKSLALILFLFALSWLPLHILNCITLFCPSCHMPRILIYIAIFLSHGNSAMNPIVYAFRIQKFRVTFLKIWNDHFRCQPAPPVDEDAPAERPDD
The assay is described as follows: Affinity to A1 adenosine receptor was measured by the displacement of […] in bovine brain cortical membrane. It is filed as cell membranes. In a few lines: (§1)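 Bovine cerebral cortex was homogenized in ice-cold 0.32 M sucrose with protease inhibitors and spun at 1000g, then 48000g, at 4 °C. The pellet was treated with adenosine deaminase (2 units/mL) at 37 °C for 60 min. Membranes (0.2-0.3 mg protein) were incubated in triplicate with about 1.2 nM [³H]CHA in Tris-HCl pH 7.7 with MgCl₂ at 25 °C for 45 min. Nonspecific binding was defined with 50 μM R-PIA. Binding was ended by GF/C filtration. Compounds were added in DMSO (2% solvent), up to 30 μM. IC50 was read from semilog plots, and Ki was derived using Kd 10.5 nM.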

Assay [2] deals with Adenosine receptor A2a (Bos taurus). Put plainly: Affinity to A2 adenosine receptor was measured by the displacement of [3H]-CGS- 21680 in bovine brain striatal membrane.
Assay [3] is filed under the species Bos taurus. Put plainly: Ratio between the Ki values of A2 and A1 receptors.
Assay [4] concerns the target T1, Adenosine receptor A1. The assay is described as follows: Affinity for A1 adenosine receptor by displacement of […] in bovine brain cortical membrane; d= Inactive at highest tested concentration 30 uM. It is filed as tissue-based. Summed up: as §1
Assay [5] deals with Adenosine A2 receptor (Bos taurus). Put plainly: Displacement of [3H]-CGS- 21680 from A2 adenosine receptor in bovine brain striatal membrane at […]. The settings on record: Striatum.

For `CCCn1c(=O)c2nn(C3CCCC3)nc2n(CCC)c1=O`, the Ki in assay [1] worked out at 1.3 µM; in assay [2], 13 µM. Also, the Ratio in assay [3] was 10.
Consider `Cn1c(=O)c2c(nnn2C)n(C)c1=O`, for which, in assay [4], the Ki entry was “Not Active”.
As for `CCCn1c(=O)c2c(nnn2C2CCCCC2O)n(CCC)c1=O` (centres undefined), the Ki in assay [1] was 1.8 µM; in assay [2] it was 13.5 µM. In assay [3], the Ratio came to 7.5.
Take `Cn1c(=O)c2c(nnn2C2CC3CCC2C3)n(C)c1=O` (centres undefined): the results for the inhibitory constant (Ki) in assay [1] and in assay [2] were 18 µM and 4.5 µM, respectively. Further, the Ratio in assay [3] is 0.25.
In assay [1], `Cn1c(=O)c2c(nnn2-c2ccc(Cl)cc2N)n(C)c1=O` came in with a Ki of 14 µM.
The same measure, in the same setting: the figure for `CCCn1c(=O)c2nn(-c3ccc(Cl)cc3N)nc2n(CCC)c1=O` is 1.5 µM.
In the case of `Cn1c(=O)c2nn(C3CCCC3)nc2n(C)c1=O`, the values for the Ki in assay [1] and in assay [2] were 110 µM and 58 µM, respectively. Besides, the Ratio in assay [3] came to 0.5.
In the same order, the values of `Cn1c(=O)c2nn(C3CCCCC3)nc2n(C)c1=O` are 36 µM, 250 µM and 6.9.
In assay [1], `Cn1c(=O)c2c(nnn2C2CCCCC2O)n(C)c1=O` (centres undefined) registered a Ki of 114 µM.
Take `Cn1nc2c(=O)n(C)c(=O)n(C)c2n1`: the figures for the Ki entry in assay [4] and in assay [2] were “Not Active” and 52.8 µM, respectively.
For `Cn1c(=O)c2c(nnn2C2CCCC2)n(C)c1=O`, the figures for the Ki in assay [1] and in assay [2] were 11 µM and 292 µM, respectively. For the same molecule, in assay [3], the Ratio came out at 26.
For `CCCn1c(=O)c2c(nnn2C2CCCCC2)n(CCC)c1=O`, the affinity in assay [1] corresponds to a Ki of 1.1 µM. This lies in the single-digit micromolar range.
Regarding `CCCn1c(=O)c2c(nnn2C2CCCC2)n(CCC)c1=O`, the values for the Ki in assay [1] and in assay [2] were 0.34 µM and 10 µM, respectively. Further, the Ratio in assay [3] is 29.
Turning to `Cn1c(=O)c2nn(C3CC4CCC3C4)nc2n(C)c1=O` (centres undefined), the Ki stood at 31 µM in assay [1] and 49 µM in assay [2]. Moreover, the Ratio in assay [3] is 1.6.
For the molecule `CCCn1c(=O)c2nn(C3CCCCC3O)nc2n(CCC)c1=O` (centres undefined), the inhibition in assay [5] worked out at 20%. This molecule also registered a Ki in assay [1] of 1.4 µM.
For the molecule `CCCn1c(=O)c2nn(C3CCCCC3)nc2n(CCC)c1=O`, the Ki in assay [1] was 1.6 µM; in assay [2], 21.7 µM. The Ratio in assay [3] is 13.
For the molecule `Cn1c(=O)c2c(nnn2C2CCCCC2)n(C)c1=O`, the values for the inhibitory constant (Ki) in assay [1] and in assay [2] were 23 µM and 8.4 µM, respectively. Further, in assay [3], the Ratio was 0.36.
`Cn1c(=O)c2c(ncn2C)n(C)c1=O` [CAFFEINE] displayed a Ki in assay [1] of 29 µM.
Turning to `Cn1c(=O)c2nn[nH]c2n(C)c1=O`, the Ki result in assay [4] is listed as “Not Active”.
As to `Cn1c(=O)c2nn(-c3ccc(Cl)cc3N)nc2n(C)c1=O`, the affinity in assay [1], expressed as Ki, was 24 µM.
Still for that read-out and setting: the figure for `CCCn1c(=O)c2c(nnn2-c2ccc(Cl)cc2N)n(CCC)c1=O` is 44 µM.
Take `Cn1c(=O)c2nn(C3CCCCC3O)nc2n(C)c1=O` (centres undefined): in assay [4], the Ki result is reported as “Not Active”.
